Source: PubChem (several laboratories)
Yeast growth inh – growth inhibitors of yeast BB579 in restrictive medium, primary screen, yeast lifespan-shortening project, S. cerevisiae. inhibition, % at 10 µM. OD615, 48 h. hit rate 0.51% among 140,000;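 active means inhibition above a set limit, 3 SD over the mean compound inhibition, cut at about 44% in these data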
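test system = yeast BB579 (DeaD) | buffer or medium = restrictive CSMM-D medium | doses = single compound dose of 10 µM, 0.25% DMSO final | times = 4 h preincubation and 48 h exposure at 30 °C | technique = culture absorbance at 615 nm | benchmarks = amphotericin B 10 µg/mL, positive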
Efa HMGR inh – inhibitors of E. faecalis class II HMGR, primary screen, biochemical, Enterococcus faecalis; inhibition, % at 10 µM; AID 1066, 2008; HMG-CoA reductase (Enterococcus faecalis, mvaE); hit rate 0.41% among 190,000; purified E. faecalis HMGR, NADPH absorbance 340 nm kinetic;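 active means inhibition above a set limit, the median over all tested compounds plus 3 SD, cut at about 9.5% in these data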;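 further: enzyme runs in reverse so mevalonate oxidation gives rising NADPH absorbance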
Arbovirus inh – antivirals against arbovirus infection, primary screen, cell-based, full library, 10K replicate subset. arbovirus infection cell-based antiviral screen. hit rate 0.37% among 200,000. inhibition, % at 10 µM; in the data active means inhibition above about 30%
Rad51 HR inh – human RAD51 strand exchange inhibitors, primary screen, biochemical, fluorescence | inhibition, % at 10 µM | hit rate 0.085% among 200,000 | AID 1385, 2008 | hRad51 DNA strand exchange, fluorescence dequenching;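 active means inhibition above 40% at the single screening dose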
Target sequence (Q06609 whole entry, looked up): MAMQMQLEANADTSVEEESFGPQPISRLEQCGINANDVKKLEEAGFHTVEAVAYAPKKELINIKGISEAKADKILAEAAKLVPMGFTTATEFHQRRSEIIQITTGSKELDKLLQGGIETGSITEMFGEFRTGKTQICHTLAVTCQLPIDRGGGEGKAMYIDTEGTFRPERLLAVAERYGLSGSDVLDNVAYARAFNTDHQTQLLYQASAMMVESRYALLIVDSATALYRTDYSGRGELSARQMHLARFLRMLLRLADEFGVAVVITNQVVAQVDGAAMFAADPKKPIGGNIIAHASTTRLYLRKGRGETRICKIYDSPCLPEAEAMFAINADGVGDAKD
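Read-out basis: percent inhibition relative to plate controls and blanks / Assay system: human Rad51 nucleoprotein filaments preassembled on unlabelled ssDNA / Timing: filaments 15 min 37 °C, then compound 30 min / Control set: per-plate controls and blanks / Technique: fluorescence dequenching at 485/520 nm / Compound: 10 µM final, single point / Also added: Fluorescein- and BHQ1-tagged 47-mer duplex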
Measles CPE – compounds protecting cells from measles virus cytopathic effect, primary screen, measles RdRp inhibitor project, single point, MLSMR library, absorbance; Measles virus-infected cells, CPE protection; protection (pct of control), % at 4 µM; hit rate 1.5% among 140,000; AID 841, 2007; in the data active means protection mostly above about 24%, no sharp cut-off; inactive means mostly below about 26%
Yeast lifespan up – compounds extending yeast replicative lifespan, primary screen, S. cerevisiae, OD615. AID 775, 2007. hit rate 0.68% among 130,000. inhibition of the nicotinamide effect, % at 10 µM. S. cerevisiae growth with nicotinamide; deaD strain in restrictive glucose medium;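 active means inhibition above a set limit, placed 3 SD over the median of all compounds, cut at about 26% in these data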
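Assay system: engineered S. cerevisiae DeaD replicative-lifespan strain, galactose-grown log-phase cells; Buffer or medium: CSMM-D glucose medium, restrictive; Probe or stimulus: nicotinamide 1.5 mM; Compound: single dose 10 µM compound, 0.25% DMSO; Schedule: 4 h preincubation then 48 h treatment at 30 °C; Technique: OD615 measurement.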
Numbers stand for hits; – = inactive; · = no result shown. Rows were chosen to be rich in hits. Some 2.4% of all compounds tested hit in one or more screens of this group.

SMILES | Yeast growth inh | Efa HMGR inh | Arbovirus inh | Rad51 HR inh | Measles CPE | Yeast lifespan up
Cc1ccc(C(=O)/C=C/c2cn(CN3CCN(C)CC3)c3ccccc23)cc1 | 73 | – | – | – | – | –
CC1=NN(C(=O)c2c(Br)c(C)nn2C)C(O)(C(F)(F)F)C1 (configuration not stated) | – | – | – | – | – | –
Cc1cc(C)c(-c2csc(NC(=O)c3n[nH]c(=O)c4ccccc34)n2)c(C)c1 | – | – | – | – | 62 | –
COC(=O)c1ccc2c(c1)S(=O)(=O)NC(=NCc1ccco1)S2 | – | – | – | – | 85 | –
COc1ccc(CCNC(=O)CCn2c(=O)[nH]c3cc(OC)c(OC)cc3c2=O)cc1OC | – | – | – | – | – | –
Cc1ccc([N+](=O)[O-])c(NC2OC(CO)C(O)C2O)c1 (configuration not stated) | · | – | – | · | · | ·
O=C(NN1CCOCC1)c1cc(-c2cccc(Cl)c2)nc2ccccc12 | – | – | – | – | 42.6 | –
COc1ccc(C(=O)CSc2nc3ncccc3[nH]2)cc1OC | · | · | · | – | · | ·
O=C/C(=C\Nc1ccc(Cl)cn1)c1nc2ccccc2o1 | – | – | – | – | – | ·
Cc1cc(Br)cn2cc(C(=O)O)nc12 | · | – | – | – | · | ·
Cc1ccc2occ(/C=N/NC(N)=S)c(=O)c2c1 | – | – | – | – | 30 | –
CC(NC(=O)c1cc(=O)[nH]c2ccccc12)c1ccccc1 (configuration not stated) | · | 11.9 | – | – | · | ·
O=C(Cn1cccc1)N1CCc2ccccc21 | – | – | – | – | 100 | –
O=c1[nH]cnc(O)c1C(c1ccc2c(c1)OCO2)c1c(O)nc[nH]c1=O | · | – | – | – | · | ·
Cc1ccc(CC2C(=O)N(c3ccc(C)cc3)C(=O)C2C)cc1 (configuration not stated) | · | – | – | – | · | ·
Cc1ccccc1/C=N/Nc1ccnc2cc(Cl)ccc12 | – | – | – | – | – | –
O=S(=O)(NC1=NCCC1)c1cccc(NC(=S)NCCc2ccccc2)c1 | – | – | – | – | – | –
CN(C)C(=O)c1nc2ccc(Cl)cn2c1CN1CCCC(OCc2cccnc2)C1 (configuration not stated) | · | – | – | – | · | ·
Cc1ccc(S(=O)(=O)N2CCC(=O)N(C(CO)Cc3ccccc3)CC2)cc1 (configuration not stated) | – | 12.5 | – | – | – | –
CC(C)N(C(=O)CSc1nnnn1C1CCCC1)C(C)C | – | – | – | – | – | –
N=C1/C(=C/c2cccs2)C(=O)N=C2SN=C(SCc3ccccc3)N12 | – | – | 35 | – | – | –
O=C1c2ccc3c4c(ccc(c24)C(=O)N1NC(=O)C(F)(F)F)CC3 | 54 | – | – | · | – | –
O=c1cc(-c2ccccc2Cl)oc2ccc([N+](=O)[O-])c(O)c12 | – | – | – | 60 | – | 64
Cc1ccc(C(=O)N/C(=C/C=C\c2ccccc2)C(=O)NCc2ccco2)cc1 | – | – | – | · | – | –
Cc1cccc(N2C(=O)CC(SC(=Nc3ccccc3)Nc3ccccc3)C2=O)c1 (configuration not stated) | – | – | – | – | – | –
SMILES | Yeast growth inh | Efa HMGR inh | Arbovirus inh | Rad51 HR inh | Measles CPE | Yeast lifespan up
COc1cc([N+](=O)[O-])c2ncsc2c1 | – | – | – | – | 17 | –
COc1cc(NC(=O)c2ccccc2-c2ccccc2)cc(OC)c1OC | · | – | – | – | · | ·
C/C(=N\Nc1ccc(Cl)cc1)c1ccccn1 | 92 | – | – | – | – | –
COc1cccc(N(C(=O)Cn2nnc(-c3ccc(C)o3)n2)C(C(=O)NC(C)(C)C)c2cccs2)c1 (configuration not stated) | – | – | – | – | – | ·
Cc1cc(C)n(-c2nc3ccccc3s2)n1 | · | – | – | – | · | ·
COc1ccc(Cl)cc1C(=O)NNC(=O)c1cccc(S(=O)(=O)N(C)C)c1 | – | – | – | – | 73 | –
CC(=O)/C(C#N)=C1\NC(=O)C(Cc2ccc(C)c(C)c2)S1 (configuration not stated) | – | – | – | – | 69 | –
CCOC(=O)c1cc(-c2ccc(N)cc2)sc1N | – | – | – | – | – | –
Cc1cc(C)nc(NS(=O)(=O)c2ccc(NC(=O)C3COc4ccccc4O3)cc2)n1 (configuration not stated) | · | – | – | – | · | ·
Oc1cccc(/C=N/NC(=S)Nc2cccnc2)c1O | 53.0 | – | – | – | – | –
O=C(NCc1ccccc1)c1c(O)c2cccc3c2n(c1=O)CCC3 | – | – | – | – | – | –
COc1cccc(OCC(=O)O)c1 | · | – | – | – | · | ·
Cc1cccc(OCCNc2cc(N3CCN(CCO)CC3)ccc2[N+](=O)[O-])c1 | – | – | – | – | – | –
Cn1c2ccccc2c(=O)n2c(=O)c3ccccc3cc12 | 47.1 | – | – | – | – | –
Cc1cccc(NC(=O)CN2CCSc3ccccc32)c1 | · | 13 | – | – | · | ·
COc1ccc(N(CC(=O)N2CCN(c3ccc(Cl)cc3)CC2)S(=O)(=O)c2c(C)n[nH]c2C)cc1 | · | – | – | – | · | ·
Cc1ccc(O)c(-c2cc(-c3cccc(F)c3)n[nH]2)c1 | 99 | – | – | – | – | –
CC[n+]1ccc(C(=O)NCc2ccccc2)cc1 | · | – | – | – | · | ·
COC(=O)c1sc(SC)c(-c2ccon2)c1C | · | · | · | – | · | ·
S=C1SCN(Cc2ccccn2)CN1Cc1ccco1 | 52 | – | – | · | – | –
CCOc1ccc(OCC)c(N=c2oc3c(C)ncc(CO)c3cc2C(N)=O)c1 | – | – | – | · | 50 | –
COC(=O)c1nn(-c2cccc(C)c2)c2nnc(Cc3ccccc3)c(=O)n12 | – | – | – | · | – | 26
COc1ccc(/C=N/NC(=O)CC2N=C(Cc3ccccc3)NNC2=O)cc1OC (configuration not stated) | – | – | – | – | 28 | –
OCCNc1nc(Nc2ccccc2)nc2ccccc12 | – | – | 34 | – | – | ·
CC1(C)CC(=O)C(C(C2=C(O)CC(C)(C)CC2=O)c2cccs2)C(=O)C1 (configuration not stated) | – | – | – | · | – | –
CCC(=O)Nc1ccc(N2CCCCC2)cc1 | – | – | – | – | – | –
Cc1cccc(C(=O)NN2S(=O)(=O)c3ccccc3S2(=O)=O)c1 | · | – | – | – | · | ·
